Reference: ChEMBL document CHEMBL3596140, “Bisleuconothine A Induces Autophagosome Formation by Interfering with AKT-mTOR Signaling Pathway” (J Nat Prod, 2015)
Active and inactive are the calls of the source. The calls are words filed in the database; no cut-off is given here.

Tests used:
A549 [1] = experiment: Induction of autophagy in human A549 cells assessed as increase in conversion of LC3-1 to LC3-2 at 5 uM after 6 hrs by Western blot analysis; format: functional, cell-based
Summary of the method: (§1)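 A549 cells kept in serum-free medium for 1 h, then exposed to 6 μM compound or 5 μM everolimus, with or without bafilomycin A1 (400 nM), for 6 h. LC3 and p62 levels in lysates assessed by Western blot to follow autophagic flux.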

A549 [2] = experiment: Induction of autophagic punctation in human A549 cells assessed as increase of puncta with LC3 at 5 uM after 6 hrs by immunofluorescence staining-based microscopic analysis relative to control; format: functional, cell-based
Summary of the method: (§2)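 A549 cells on chamber slides placed in serum-free medium for 1 h, then exposed for 6 h to 6 μM compound, 5 μM everolimus or 400 nM bafilomycin A1. Fixed in ice-cold methanol for 15 min at −20 °C and blocked. Stained for LC3B, LAMP2 and p62 with Alexa Fluor 488/546/647 secondaries, mounted with DAPI, and puncta assessed by fluorescence microscopy.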

A549 [3] = experiment: Inhibition of AKT in human A549 cells assessed as downregulation of PRAS40 phosphorylation at thr246 at 5 uM after 3 to 12 hrs by Western blot analysis; format: cell-based
Summary of the method: (§3)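 A549 total lysates harvested 3, 6, 12 or 24 h after exposure to 6 μM compound or 5 μM everolimus. Western blot on PVDF with antibodies to phospho-mTOR Ser2448, phospho-AKT Thr308 and Ser473, phospho-p70S6K Thr389, phospho-PDK1 Ser241 and PRAS40 Thr246, alongside total proteins and β-actin.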

[4] = target: Serine/threonine-protein kinase mTOR (Homo sapiens) (UniProt P42345); experiment: Inhibition of mTOR phosphorylation at ser2448 in human A549 cells at 5 uM after 3 to 24 hrs by Western blot analysis; format: cell-based; summary of the method: as §3
[5] = target: Serine/threonine-protein kinase mTOR (Homo sapiens) (UniProt P42345); experiment: Inhibition of mTOR in human A549 cells assessed as downregulation of p70S6K phosphorylation at thr389 at 5 uM after 3 to 24 hrs by Western blot analysis; format: cell-based; summary of the method: as §3
A549 [6] = experiment: Prevention of autophagosome degradation in human A549 cells assessed as upregulation of p62 expression at 5 uM after 6 hrs by Western blot analysis; format: functional, cell-based; summary of the method: as §1
A549 [7] = experiment: Induction of autophagic punctation in human A549 cells assessed as increase of puncta with p62 at 5 uM after 6 hrs by immunofluorescence staining-based microscopic analysis relative to control; format: functional, cell-based; summary of the method: as §2

inhibition [4]: Active
inhibition [5]: Active
Structure (SMILES): CO[C@H]1C[C@@H]2CC[C@@H](C)[C@@](O)(O2)C(=O)C(=O)N2CCCC[C@H]2C(=O)O[C@H]([C@H](C)C[C@@H]2CC[C@@H](OCCO)[C@H](OC)C2)CC(=O)[C@H](C)/C=C(\C)[C@@H](O)[C@@H](OC)C(=O)[C@H](C)C[C@H](C)/C=C/C=C/C=C/1C
Activity (A549 [1]): Active
Activity (A549 [2]): inactive
inhibition (A549 [3]): inactive
Activity (A549 [6]): inactive
Activity (A549 [7]): inactive
